Compound activity from PubChem BioAssay.
Rev-RRE block = disrupts HIV-1 Rev binding to RRE RNA; AID 704; Rev peptide-RRE RNA binding, FRET; hit rate 0.79% among 97,000; P05866; inhibition, % at 8 µM;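 active = inhibition above the screen-wide mean plus 3 SD, cut at about 35% in these data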;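 note: 0% = median DMSO wells and 100% = median Neomycin B control wells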
Target sequence (P05866 whole entry, looked up): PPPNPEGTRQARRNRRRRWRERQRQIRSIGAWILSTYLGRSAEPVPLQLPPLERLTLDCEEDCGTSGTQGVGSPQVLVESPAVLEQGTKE
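System: Cy5-labelled duplex RRE RNA binding fluorescein-labelled HIV Rev peptide; Signal: fluorescein-to-Cy5 FRET, 480 nm excitation; Also added: labelled Rev peptide; Compound: one concentration, 8 µM nominal; Buffer or medium: HEPES pH 7.5 salt buffer with EDTA; Read-out: % inhibition of FRET ratio versus controls; Schedule: 5 min preincubation and 15 min binding, 25 °C.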
PLK1 inh = inhibitors of human PLK1 kinase | AID 619 | hit rate 0.53% among 97,000 | recombinant PLK1 kinase, TR-FRET peptide phosphorylation | inhibition, % at 10 µM;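 active = inhibition of 50% or more in the single-concentration screen; inactive = inhibition below 50%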;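 note: 0% = DMSO max control and 100% = H-89 dihydrochloride min control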
Target sequence (P53350 whole entry, looked up): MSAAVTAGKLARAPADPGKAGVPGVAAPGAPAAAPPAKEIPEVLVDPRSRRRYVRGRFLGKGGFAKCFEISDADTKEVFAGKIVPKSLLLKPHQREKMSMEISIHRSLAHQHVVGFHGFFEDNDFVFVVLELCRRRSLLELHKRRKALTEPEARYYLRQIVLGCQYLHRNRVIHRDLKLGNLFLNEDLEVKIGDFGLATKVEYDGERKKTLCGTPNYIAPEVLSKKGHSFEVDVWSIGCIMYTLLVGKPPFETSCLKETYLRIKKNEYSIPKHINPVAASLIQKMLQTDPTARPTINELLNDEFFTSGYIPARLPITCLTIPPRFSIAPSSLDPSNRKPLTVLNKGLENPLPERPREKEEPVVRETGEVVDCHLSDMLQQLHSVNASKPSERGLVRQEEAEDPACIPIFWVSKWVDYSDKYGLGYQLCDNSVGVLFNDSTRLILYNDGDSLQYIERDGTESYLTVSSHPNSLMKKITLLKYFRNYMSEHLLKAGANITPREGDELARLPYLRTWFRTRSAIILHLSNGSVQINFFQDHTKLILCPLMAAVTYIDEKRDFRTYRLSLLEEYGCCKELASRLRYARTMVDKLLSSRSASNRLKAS
EphB4 ephrin blk = EphB4-ephrin-B2 interaction antagonism; P54760; EphB4 LBD / TNYL-RAW-Alexa532 peptide, fluorescence polarization; inhibition, % at 7 µM; hit rate 0.15% among 97,000;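 active = inhibition above the screen-wide mean inhibition plus 3 SD, cut at about 15% in these data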;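 note: 0% = DMSO wells and 100% = excess unlabeled TNYL-RAW peptide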
FAK blocker = FAK (human) kinase inhibition | Q05397 | biochemical FAK kinase activity assay | inhibition, %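 (tested at 7 µM)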 | hit rate 0.84% among 97,000; in the data active = inhibition above about 19%;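 note: 0% = DMSO and 100% = reference compound high control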
DAT uptake mod = changed human dopamine transporter uptake under cocaine IC80. Q01959. LLC-PK1 hDAT cells, [14C]-dopamine uptake with cocaine IC80; actives deviate in either direction. B-score at 10 µM. hit rate 1.3% among 110,000;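 active = Z score or B-score, a plate-position-corrected score, falls beyond the plate's 99.7% confidence bounds, in either direction; inactive = both scores lie inside the 99.7% bounds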;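 note: scored against the spread of the other compound wells on the same plate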
PLK1 PBD inh = Plk1 (human) PBD binding inhibition; inhibition, %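 (tested at about 20 µM)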; AID 693; hit rate 0.13% among 97,000; Plk1 PBD phosphopeptide binding, fluorescence polarization; in the data active = inhibition above about 34%, passing the limit was not always enough
* = called active by the depositor; . = not tested or not shown; [ ] = dose if it differs, or a comment. This is a sample that favours compounds with a hit; in the whole collection about 3.2% have one here.

SMILES	Rev-RRE block	PLK1 inh	EphB4 ephrin blk	FAK blocker	DAT uptake mod	PLK1 PBD inh
COc1ccc2[nH]c(=O)c(CN(Cc3cccs3)Cc3nnnn3C(C)(C)C)cc2c1	14.5	-11.2	3.4	4.1	2.49*	-0.5
O=C(CSc1nc2ccccc2o1)Nc1ccccc1	7.3	-3.6	7.8	0.5	-0.872	-16.6
CCOC(=O)CN(C(=O)CSc1nnc(Cc2ccccc2)n1-c1ccc(C)cc1)c1ccccc1	-2.3	-11.2	-2.1	2.5	2.7*	-15.0
COc1ccc(CNC(=O)C(C#N)c2nc3ccccc3nc2N2CCN(C)CC2)cc1 (stereo unspecified)	1.3	0.6	-2.9	-7.6	1.96	10.4
CCNc1nc2c(c(=O)n(Cc3ccccc3)c(=O)n2C)n1Cc1ccccc1	8.3	-1.7	9.3	0.9	2.98*	-8.8
COc1ccc(N2C(=O)[C@@H]3[C@H](C2=O)[C@H]2c4ccccc4C=CN2[C@@H]3C(=O)Nc2ccccc2)cc1	118.6*[fluorescence artefact?]	-12.0	7.0	4.8	0.105	-154.2
CCCNC(=O)c1onc(CSc2ccncc2)c1C(=O)NCCC	.	.	.	.	-0.311	.
CC(c1ccccc1)N1CCn2c(nc3cc(NC(=O)c4cccs4)ccc32)C1 (stereo unspecified)	11.6	-13.4	-0.2	3.4	2.74*	-8.4
COc1ccc(C[C@@H]2CN3C(=NC[C@@H]3C)N2CCNC(=O)c2ccc(C)c(Br)c2)cc1	.	.	.	.	1.85e-05	.
C=CCn1c(NCCc2ccccc2)nc2c1c(=O)n(C)c(=O)n2C	5.4	-5.0	15.6*	7.5	0.308	18.7
Cc1ccc(CCNC(=O)CS(=O)Cc2nc(-c3cccc(C)c3)oc2C)cc1 (stereo unspecified)	5.6	61.5*	-2.1	3.2	-0.092	-12.5
O=C(NCc1ccco1)c1ccc2c(=O)n(Cc3ccco3)c(SCC(=O)N3CCCC3)nc2c1	-1.5	-0.4	0.2	9.4	2.2*	0.9
Cc1cccc(Cn2c(=O)c3c(nc4n3CCCN4Cc3ccccc3)n(C)c2=O)c1	-3.3	-8.0	-2.2	0.2	3.03*	15.2
CCOc1ccc2[nH]c(=O)c(CN(Cc3cccs3)Cc3nnnn3C(C)(C)C)cc2c1	-0.7	4.0	-2.4	-3.6	0.615	4.8
COC(C/C=C/[C@@H](O)[C@H](C)OCc1ccccc1)OC	.	.	.	.	-0.0023	.
Cc1ccccc1Nc1nc(-c2sc(NC(=O)c3ccccc3)nc2C)cs1	9.5	0.3	3.3	-1.9	2.53*	-12.8
COc1ccc(-c2cc(C(F)F)n3ncc(C(=O)N4CCCCC4)c3n2)cc1	6.4	-12.3	-5.8	6.1	2.58*	-23.1
CC(C)N(C(=O)CSc1nc2ccccc2n1Cc1ccc(F)cc1)C(C)C	9.9	-1.2	3.7	-1.2	0.0082	-5.9
Cc1cc(S(=O)(=O)Nc2ccc(N(C)C)cc2)c(C)s1	-3.5	-10.9	4.0	1.3	0.0643	-8.0
CC1=CC(C)(C)N(S(=O)(=O)c2ccc(C)cc2)c2cc(C)ccc21	23.2	-9.8	14.3	2.0	-2.04*	-11.3
CCCCOc1ccc(-c2nc(=S)[nH][nH]2)cc1	-2.5	0.2	1.5	5.0	-0.419	-5.7
CC1=C(C#N)C(Nc2cc(C)ccn2)(C(F)(F)F)C(=O)N1 (stereo unspecified)	9.0	2.6	8.5	-1.8	0.355	29.8
CCc1ccc(NC(=O)c2ccc(C3SCC(=O)N3CCc3ccccc3)cc2)cc1 (stereo unspecified)	4.3	-5.6	9.8	1.7	.	-15.5
O=S(=O)(c1cccs1)N1CCCc2ccccc21	-1.0	-9.2	-8.5	3.4	.	-4.5
Cc1cccn2c(=O)c3cc(C#N)c(=NC(=O)c4ccncc4)n(CCCOC(C)C)c3nc12	21.7	-13.6	11.5	2.3	2.36*	5.3
SMILES	Rev-RRE block	PLK1 inh	EphB4 ephrin blk	FAK blocker	DAT uptake mod	PLK1 PBD inh
COc1ccc(OC)c(S(=O)(=O)N2CCCCCC2)c1	.	.	.	.	-2.39*	.
CCOC(=O)c1oc2ccccc2c1CN1CCN(C(=O)c2ccccc2)CC1	.	.	.	.	2.8*	.
CC1=CC(C)(C)N2C(=O)C3(C(C#N)=C(N)Oc4cc(O)ccc43)c3c(C)c(C)cc1c32 (stereo unspecified)	14.8	-32.6	1.5	-3.2	2.63*	-7.9
O=c1c2ccccc2oc2ncccc12	11.8	-9.9	3.6	3.8	0.808	5.9
CN1C(C(=O)NCc2cccc(C(F)(F)F)c2)CC2Cn3c(nc4cc5ccccc5cc43)C21 (stereo unspecified)	.	.	.	.	1.52*	.
Cc1onc(-c2ccccc2Cl)c1C(=O)Nc1ccccc1N1CCOCC1	11.4	-8.4	0.3	-1.2	1.65	12.6
O=C(Nc1ccc2c(c1)OCO2)c1ccc2nc[nH]c2c1	3.8	9.0	3.4	1.2	-1.86*	-28.5
COc1cccc(CNC(=O)CCS(=O)(=O)c2cccs2)c1	2.7	-9.8	2.4	3.6	-0.304	0.6
CC(=O)Nc1c(NCC(C)C)c2ccccc2oc1=O	4.9	-14.2	-6.4	-2.4	-1.41	-23.7
Cc1nc2ccc(S(=O)(=O)NCC(=O)N3CCC(C)CC3)cc2s1	-1.4	-11.1	-2.0	4.3	-0.458	6.5
COc1ccc(N(C(=O)Cn2nnc3ccccc32)C(C(=O)NCc2ccco2)c2ccc(C)o2)cc1 (stereo unspecified)	2.3	-11.8	-9.0	-4.3	3.09*	16.4
Cn1c(=O)c2c(nc(SCC(=O)N3CCc4ccccc43)n2Cc2ccc(F)cc2)n(C)c1=O	11.5	-10.7	3.6	-1.6	.	14.7
CCO[C@H]1OC(C(=O)NCc2nc3ccccc3[nH]2)=C[C@@H](c2ccc(Br)cc2)[C@@H]1CCCO	.	.	.	.	0.184	.
CCOc1ccccc1NC(=O)N1CCC(n2nnc3cc(C)ccc32)CC1	.	.	.	.	2.41*	.
CN1C(=O)S/C(=C/c2cccnc2)C1=O	8.5	-3.8	18.5*	-2.7	0.989	-2.3
CCOc1ccc(NC(=O)CN2CCN(CC(=O)Nc3ccc(Cl)c(C(F)(F)F)c3)CC2)cc1	18.6	0.9	3.5	-0.7	0.146	-14.2
Oc1sc(C=Nc2ccccc2)c2ccccc12	119.5*[fluorescence artefact?]	-10.8	-1.4	0.2	-0.597	-51.3
Cc1ccc2c(c1)nnn2C1CCN(C(=O)NC23CC4CC(CC(C4)C2)C3)CC1	2.5	-11.2	0.2	-0.9	-0.19	18.4
O=C(CSc1nnc(-c2ccccc2)o1)N1CCc2ccccc2C1	11.6	-2.2	-7.8	2.1	.	-5.8
O=C(NCc1ccc2c(c1)OCO2)c1cc2ncc(Br)cn2n1	3.7	-6.6	2.5	8.6	-2.1*	19.3
COc1ccc(Cc2nnc3c4cnn(C)c4ncn23)cc1	-6.6	-7.2	2.9	0.8	-7.4*	6.1
CCc1ccc(NC(=O)c2ccccc2NC(=O)C2CCCO2)cc1 (stereo unspecified)	10.4	-10.4	1.2	0.8	0.576	-22.5
